Experimental data of several laboratories.
Each line is one published result; the experiments were not run side by side.
ABL1 F317I non-phosphorylated: Tyrosine-protein kinase ABL1, non-phosphorylated (ABL1, Homo sapiens, UniProt P00519, F317I)
ABL1 Q252H non-phosphorylated: Tyrosine-protein kinase ABL1, non-phosphorylated (ABL1, Homo sapiens, UniProt P00519, Q252H)
ABL1 F317I phosphorylated: Tyrosine-protein kinase ABL1, phosphorylated (ABL1, Homo sapiens, UniProt P00519, F317I)
ABL1 T315I non-phosphorylated: Tyrosine-protein kinase ABL1, non-phosphorylated (ABL1, Homo sapiens, UniProt P00519, T315I)
ABL1 M351T: Tyrosine-protein kinase ABL1 (ABL1, Homo sapiens, UniProt P00519, M351T)
ABL1 F317L phosphorylated: Tyrosine-protein kinase ABL1, phosphorylated (ABL1, Homo sapiens, UniProt P00519, F317L)
ABL1 H396P phosphorylated: Tyrosine-protein kinase ABL1, phosphorylated (ABL1, Homo sapiens, UniProt P00519, H396P)
ABL1 phosphorylated: Tyrosine-protein kinase ABL1, phosphorylated (ABL1, Homo sapiens, UniProt P00519)

With `O=C(NCCCN1CCOCC1)c1ccc(Nc2nccc(-c3cc4ccccc4s3)n2)cc1` the remaining binding was 49% (Tyrosine-protein kinase ABL1, phosphorylated (ABL1, Homo sapiens, UniProt P00519, M351T); binding; competition with immobilised ligand; 1 µM).
With `C[C@H]1CCN(c2nccc(-c3cnn4ncccc34)n2)C1` the remaining binding was 84% (Tyrosine-protein kinase ABL1 (ABL1, Homo sapiens, UniProt P00519, Q252H); binding; 1 µM).
For `O=C(O)[C@@H]1[C@@H](Cn2nnc3ccccc3c2=O)CC[C@H]1C(=O)c1ccc(OCCC2CCOCC2)cc1`, the remaining binding was 82% (ABL1 F317I non-phosphorylated; binding; competition with immobilised ligand; 1 µM).
`O=C(c1ccc(Nc2ncc(Cl)c(-c3ccc(Cl)s3)n2)cc1)N1CCC(N2CCCC2)CC1` has a remaining binding of 1% (ABL1 Q252H non-phosphorylated; binding; competition with immobilised ligand; 1 µM).
With `O=C(N[C@H]1CCCCC/C=C\C2C[C@@]2(C(=O)O)NC(=O)[C@@H]2C[C@@H](Oc3ccncc3)CN2C1=O)OC1CCCC1` (stereo partly drawn) the remaining binding was 96% (ABL1 F317I phosphorylated; binding; 1 µM).
`CNC(=O)[C@@H]1CC[C@@H](n2c(-c3ccc4cnccc4c3)nc3ccc(C(=O)NCc4cccc(C(N)=O)c4)cc32)C1` has a remaining binding of 100% (ABL1 F317I non-phosphorylated; binding; competition with immobilised ligand; 1 µM).
With `Cc1cnc(Nc2ccc(C(=O)N3CCC(N4CCCC4)CC3)cc2)nc1-c1cc2ccccc2s1` the remaining binding was 0.1% (ABL1 T315I non-phosphorylated; binding; competition with immobilised ligand; 1 µM).
For `Nc1ncc2c(n1)-c1c([nH]c3ccc(C#CC4CC4)cc13)CCCC2`, the remaining binding was 97% (Tyrosine-protein kinase ABL1, phosphorylated (ABL1, Homo sapiens, UniProt P00519, T315I); binding; competition with immobilised ligand; 1 µM).
With `O=c1nc(-c2ccccn2)sc2ccccc12` the remaining binding was 93% (Tyrosine-protein kinase ABL1, non-phosphorylated (ABL1, Homo sapiens, UniProt P00519); binding; competition with immobilised ligand; 1 µM).
`F[C@@H]1CCN(c2nccc(-c3cnn4ncccc34)n2)C1` gave a remaining binding of 100% (Tyrosine-protein kinase ABL1 (ABL1, Homo sapiens, UniProt P00519, E255K); binding; 1 µM).
The remaining binding of `C[C@@H](c1ccc(-n2cnc3c(N)ncnc32)cc1)N1CCc2nn(C)c(Cc3ccccc3)c2C1=O` is reported as 33% (ABL1 T315I non-phosphorylated; binding; competition with immobilised ligand; 0.1 µM).
`CN(C)c1nccc(-c2cnn3ncccc23)n1` gave a remaining binding of 100% (ABL1 M351T; binding; 1 µM).
The remaining binding of `COc1ncc2cc3ccccc3nc2c1C#N` is reported as 86% (ABL1 F317L phosphorylated; cell-free assay; competition with immobilised ligand; 5 µM).
The remaining binding of `CN(c1nccc(-c2cnn3ncccc23)n1)C1CC1` is reported as 100% (Tyrosine-protein kinase ABL1 (ABL1, Homo sapiens, UniProt P00519, F317I); binding; 1 µM).
The remaining binding of `C=CC(=O)N1CCC(C(=O)NCC(=O)N2CCN(c3nc(-c4cnc(N)nc4C(F)F)nc(N4CCOCC4)n3)CC2)CC1` is reported as 83% (ABL1 H396P phosphorylated; binding; competition with immobilised ligand; 1 µM).
`N[C@H]1CCN(c2nccc(-c3cnn4ncccc34)n2)C1` has a remaining binding of 88% (Tyrosine-protein kinase ABL1 (ABL1, Homo sapiens, UniProt P00519, T315I); binding; 1 µM).
`COc1cnc(Nc2cccc(S(N)(=O)=O)c2)nc1N1CCN(c2ccccc2)C(=O)C1` gave a remaining binding of 93% (ABL1 phosphorylated; binding; competition with immobilised ligand; 1 µM).
With `O=C(NCC1CCOCC1)c1n[nH]cc1NC(=O)c1c(F)cccc1F` the remaining binding was 84% (ABL1 F317I phosphorylated; binding; competition with immobilised ligand; 1 µM).
With `COc1ccnn2ncc(-c3ccnc(N(C)C)n3)c12` the remaining binding was 73% (ABL1 phosphorylated; binding; 1 µM).
The remaining binding of `O=C(c1ccc(Nc2ncc(Cl)c(-c3cc4ccccc4s3)n2)cc1)N1CCC(N2CCCC2)CC1` is reported as 0.9% (ABL1 T315I non-phosphorylated; binding; competition with immobilised ligand; 1 µM).
For `CN(C(=O)c1ccccc1)c1cc(N(C)c2ccc3c(c2)CCc2ccc(C(=O)NCCN4CCOCC4)cc2C3=O)ccc1F`, the remaining binding was 68% (ABL1 F317L phosphorylated; cell-free assay; competition with immobilised ligand; 1 µM).
For `CC1CCCN1c1nccc(-c2cnn3ncccc23)n1` (stereo not drawn), the remaining binding was 98% (ABL1 M351T; binding; 1 µM).
For `O=C(NCCCN1CCOCC1)c1ccc(Nc2ncc(Cl)c(-c3ccc(Cl)s3)n2)cc1`, the remaining binding was 71% (Tyrosine-protein kinase ABL1, non-phosphorylated (ABL1, Homo sapiens, UniProt P00519, F317L); binding; competition with immobilised ligand; 1 µM).
The remaining binding of `CCOCCn1cc(C(=O)Nc2ccc(-n3nc(-c4cccnc4)cc3C(F)(F)F)cn2)ccc1=O` is reported as 79% (ABL1 F317L phosphorylated; cell-free assay; competition with immobilised ligand; 1 µM).
`COc1cnc(Nc2cccc(S(N)(=O)=O)c2)nc1N1CCN(c2ccccc2)CC1` has a remaining binding of 87% (ABL1 H396P phosphorylated; binding; competition with immobilised ligand; 1 µM).
`CO[C@H]1CC[C@H](CNc2ccc(S(=O)(=O)NC(=O)c3ccc(N4CCN(CC5=C(c6ccc(Cl)cc6)CC(C)(C)CC5)CC4)cc3Oc3cnc4[nH]ccc4c3)cc2[N+](=O)[O-])CC1` gave a remaining binding of 81% (ABL1 Q252H non-phosphorylated; cell-free assay; competition with immobilised ligand; 1 µM).
`O=C(c1ccc(Nc2nccc(-c3cc4ccccc4s3)n2)cc1)N1CCC(N2CCCC2)CC1` has a remaining binding of 13% (ABL1 H396P phosphorylated; binding; competition with immobilised ligand; 1 µM).
The remaining binding of `CCN1CCN(Cc2ccc(C(=O)Nc3ccc(C)c(Oc4ccc5c(c4)CC(=O)N5)c3)cc2C(F)(F)F)CC1` is reported as 9.6% (ABL1 F317L phosphorylated; binding; competition with immobilised ligand; 1 µM).
The remaining binding of `c1cncc(-c2cccc(Nc3nccc(NC4CCCCC4)n3)c2)c1` is reported as 32% (ABL1 phosphorylated; binding; competition with immobilised ligand; 10 µM).
For `CCCCN(CCCC)C(=O)CN1C[C@@H](c2cc(OC)c3c(c2)OCO3)[C@H](C(=O)O)[C@H]1CC(C)(C)CCC`, the remaining binding was 93.5% (ABL1 F317L phosphorylated; cell-free assay; competition with immobilised ligand; 1 µM).
`CN1CCN(c2ccc(Nc3nccc(-c4cccc([N+](=O)[O-])c4)n3)cc2C(F)(F)F)CC1` has a remaining binding of 4% (Tyrosine-protein kinase ABL1 (ABL1, Homo sapiens, UniProt P00519, Y253F); binding; 10 µM).
With `COc1cccc(CNC(=O)c2nc3scc(COCc4ccc(C(=O)O)cc4)c3c(=O)[nH]2)c1` the remaining binding was 84.6% (Tyrosine-protein kinase ABL1, phosphorylated (ABL1, Homo sapiens, UniProt P00519, Y253F); cell-free assay; competition with immobilised ligand; 1 µM).
`O=C(Nc1c[nH]nc1C(=O)NC1CCNCC1)c1cc(F)cc(F)c1` has a remaining binding of 100% (ABL1 Q252H non-phosphorylated; binding; competition with immobilised ligand; 1 µM).
